Screens deposited in PubChem BioAssay by several laboratories.
Hits are enriched below; roughly 2.6% of the tested compounds scored in any of these assays.
T cruzi inh: inhibitors of intracellular T. cruzi growth, primary screen, luminescence, NIH3T3 host cells; T. cruzi beta-gal in NIH3T3, 90 h; inhibition, % (no concentration beside the values); 300,000 compounds, 1.4% hits;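 active means mean inhibition across valid replicates above about 55%, limit read from the data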;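 further: signal also drops with host cell toxicity which is not excluded here; higher percent means less beta-gal luminescence so fewer parasites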
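Test system: β-gal T. cruzi (Tulahuen C4) inside NIH/3T3 cells / Quantity: 5,000 cells/well / Measured by: luminescence from GalScreen with 0.05% NP40, read after 60 min / Medium: DMEM plus 2% FBS / Measure: parasite load inhibition, % / Reagent: Tulahuen C4 trypomastigotes, 5000/well / Schedule: co-culture of at least 90 h after 3 h attachment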
CHT inh: inhibitors of human choline transporter CHT; CHT-expressing cells, membrane potential dye, choline response; stronger effect = lower value; AID 488975, 2010; 310,000 compounds, 0.86% hits; B-score at 10 µM; High affinity choline transporter 1 (Homo sapiens), Q9GZV3;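 active means B-score over 3 SD under the library average, and starting fluorescence ratio not unusually high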;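 further: choline stimulus applied at its EC90 after an EC20 pre-addition; B-score computed on integrated fluorescence ratio after choline addition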
Target sequence (Q9GZV3 whole entry, looked up): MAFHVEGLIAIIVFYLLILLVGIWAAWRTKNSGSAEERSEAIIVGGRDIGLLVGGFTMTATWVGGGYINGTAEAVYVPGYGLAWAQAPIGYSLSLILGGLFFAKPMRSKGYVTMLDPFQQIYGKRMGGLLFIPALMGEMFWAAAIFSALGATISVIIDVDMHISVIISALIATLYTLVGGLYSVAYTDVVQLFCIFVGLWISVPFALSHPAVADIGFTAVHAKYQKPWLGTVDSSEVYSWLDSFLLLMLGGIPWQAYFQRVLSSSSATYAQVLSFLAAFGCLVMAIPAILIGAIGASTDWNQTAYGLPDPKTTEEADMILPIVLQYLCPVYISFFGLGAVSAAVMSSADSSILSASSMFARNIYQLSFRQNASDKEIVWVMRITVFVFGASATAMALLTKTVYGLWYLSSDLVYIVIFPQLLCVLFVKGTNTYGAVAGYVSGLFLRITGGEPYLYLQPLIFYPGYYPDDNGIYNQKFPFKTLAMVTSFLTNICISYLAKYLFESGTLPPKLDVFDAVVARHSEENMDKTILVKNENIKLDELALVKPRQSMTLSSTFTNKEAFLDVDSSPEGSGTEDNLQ
PolyA inhibitor: polyadenylation inhibitors in yeast reporter cells, primary screen, luminescence, S. cerevisiae. activity score, % at 12 µM. AID 1875, 2009. 300,000 compounds, 0.02% hits. S. cerevisiae SKY197-pL101 polyadenylation reporter, beta-gal luminescence; efflux-impaired pdr1/pdr3 knockout yeast; score 100 = 6 SD above DMSO;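 active means lowest replicate activity score at least 50, where 100 means six control SD above control mean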;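 further: yeast exposed to compound for 9 h at 30 °C; higher score means more reporter readthrough which indicates perturbed polyadenylation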
CHT PAM: CHT positive allosteric modulators, primary screen, cell-based, membrane potential dye, choline EC20. High affinity choline transporter 1 (Homo sapiens), Q9GZV3. CHT-expressing cells; stronger effect = higher value; LV-AA mutant CHT in HEK293 cells. B-score at 10 µM. 310,000 compounds, 0.49% hits. AID 488977, 2010;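 active means initial fluorescence not abnormally high and integrated response B-score, plate-corrected, over 3 SD above library mean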
CHT activ conf: CHT activators, confirmation, cell-based, membrane potential dye, duplicate; shares compounds with CHT PAM; CHT-expressing cells, membrane potential dye fluorescence (FDSS); % of choline EC20–EC90 response window; HEK293 expressing CHT LV-AA mutant; choline added at its EC20; activation, % at 10 µM; 2,500 compounds, 91% hits;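 active means primary screen active, with duplicate mean activation above negative control mean plus 3 SD, cut at about 11% in these data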
HEK293 MP dye: membrane potential response in parental HEK293 cells, counter-screen for CHT activator project, cell-based, membrane potential dye; shares compounds with CHT PAM; membrane potential dye fluorescence (FDSS); measured after EC20 choline addition; ratio readout change at 10 µM, hits read low; 2,500 compounds, 62% hits; AID 623908, 2012;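 active means duplicate-averaged ratio beyond 3 SD from buffer wells, up or down, though filed actives are nearly all decreases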
A number is an active result; - = inactive; ? = inconclusive; . = no result shown.

SMILES	T cruzi inh	CHT inh	PolyA inhibitor	CHT PAM	CHT activ conf	HEK293 MP dye
CC(C)n1cnc2c(Nc3cccc(Cl)c3)nc(NCCCO)nc21	-	-	-	-	-	-
C/C(=N/OCC(=O)Nc1ccc(C)cc1C)c1cccs1	-	-	-	-	.	.
CCCCn1c(N)c(N(CCOC)C(=O)c2ccc(-c3ccc([N+](=O)[O-])cc3)o2)c(=O)[nH]c1=O	-	-	-	-	.	.
COC(=O)c1ccn(CC(=O)NC2CCCCC2)n1	-	-	-	-	.	.
CN(CC(=O)Nc1cccc(F)c1)C(=O)CCc1nc2cc(S(=O)(=O)N3CCOCC3)ccc2n1C	-	-	-	-	.	.
COc1ccc2[nH]c(C(=O)N3CCC(n4nccc4NC(=O)C4CC4)CC3)c(C)c2c1	-	-	-	-	.	.
CCn1cc(C(=O)OCc2ccc(F)cc2)c(=O)c2ccc(C)nc21	-	-	-	8	56	-87
CCCC(=O)N1CCN(c2ccc(NC(=O)c3ccc([N+](=O)[O-])o3)cc2)CC1	-	.	-	.	.	.
Cc1ccc(CN2CCSc3ccc(C(=O)NCc4cccnc4)cc32)cc1	-	-	-	6.9	29	-
COc1ccc(N2CCN(c3ccnc4cc(Cl)ccc34)CC2)cc1	-	-	-	-	.	.
COc1cccc(Cl)c1NC(=O)N1CCN(c2cc(C)nc3ccccc23)CC1	-	-	-	6.7	42	-50
O=C(NCCN1CCCC1)c1cccc(Cl)c1	-	-	-	-	.	.
FC(F)Sc1ccc(-n2c(-c3ccc(Cl)cc3)c[n+]3c2CCC3)cc1	-	-	-	6.3	30	-35
Clc1ccc(CN2C3=NCCN3c3ccccc32)cc1Cl	?	-	-	-	23	-
CN(Cc1ccccc1)C(=O)c1[nH]cnc1C(=O)N[C@@H](CCCCNC(=O)OC(C)(C)C)C(=O)OC(C)(C)C	-	-	-	10.8	20.0	-
Clc1ccc2c(N3CCOCC3)ccnc2c1	-	-	?	-	50	-50
CC(OC(=O)c1cccc(S(=O)(=O)N2CCCCCC2)c1)C(=O)Nc1ccc(S(N)(=O)=O)cc1 (stereo not given)	-	-	-	-	.	.
CCCNC(=O)COCc1cc(-c2ccc3c(c2)OCO3)on1	-	-	-	-	.	.
O=C(NCCCN1CCN(CCCNC(=O)c2cccc(Cl)c2)CC1)c1cccc(Cl)c1	-	-	-	-	28	-
COc1ccc(S(=O)(=O)NC2CCCCCC2)cc1C(N)=O	-	-	-	-	.	.
CNc1cc(C)nc(N2CCOCC2)n1	-	-	-	-	53	-43
CSc1ncccc1C(=O)N(C)CC(=O)Nc1cccc(F)c1	-	-	-	-	.	.
Cc1ccc(NC(=O)CC2(CC(=O)O)CCCC2)c(C)c1	-	-	-	-	.	.
C[C@@H](NC(=O)[C@@H]1Cc2ccccc2CN1C(=O)OC(C)(C)C)C(=O)NC1CCCCC1	-	-	-	-	.	.
COc1cc(-c2nnc(SCC(=O)/C(C#N)=C(\C)N)o2)cc(OC)c1OC	-	-	-	-	-	-23
SMILES	T cruzi inh	CHT inh	PolyA inhibitor	CHT PAM	CHT activ conf	HEK293 MP dye
COc1ccccc1CNC(=O)c1c(N)n(CCCN2CCOCC2)c2nc3ccccc3nc12	-	.	-	.	.	.
COc1cc(-c2nc3ccccc3s2)ccc1O	-	-	-	-	.	.
COc1ccc(N2CCN(C3CCCN(C(=O)c4cccc(C)n4)C3)CC2)cc1 (stereo not given)	-	-	-	-	.	.
CCOC(=O)/C(C#N)=C/c1c(N2CCN(CC)CC2)nc2c(C)cccn2c1=O	-	-	-	-	52	-50
CC1CCN(c2ccccc2NC(=O)c2ccc([N+](=O)[O-])o2)CC1	-	-	-	-	.	.
Cc1cc2ncn(-c3ncnc4scc(-c5ccccc5)c34)c2cc1C	-	-	-	8.4	21	-
